The sample as a whole holds a higher share of hits than the screen did.
Insulin prom act – TRM-6 insulin promoter activation | TRM-6 cells, insulin promoter eGFP reporter, imaging; plate-scaled: unstimulated 0, stimulated control 100 | activation, % at 2 µM | 0.81% of 130,000 active | AID 1296;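 active = activation at 2 µM above a set limit, confirmed on inspection of the cell images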;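 note: share of cells whose green reporter signal exceeds an intensity cutoff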
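System: human fetal islet-derived TRM-6 cells with tamoxifen-inducible insulin promoter–eGFP reporter; input: seeding density of 1,000 cells per well; buffer or medium: Low-glucose (5.5 mM) medium with tamoxifen; incubation: compound exposure 48 h, 37 °C; measured by: high-content imaging of fixed cells with Hoechst nuclear stain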
* marks the source's active call; other numbers are inactive results.

SMILES	Insulin prom act
O=C(NCc1ccccc1Cl)c1ccc2c(=O)n(CCCN3CCCC3=O)c(=S)[nH]c2c1	103
C=CCn1c(SCc2ccc(C#N)cc2)nnc1-c1cccc(OC)c1	164*
CC(=O)c1c(C)[nH]c(C(=O)CSc2nnc(CN3CCCCCC3=O)n2-c2ccccn2)c1C	6
CCn1c(NC(=O)c2ccc(C)cc2)c2ccccc2nc1=O	-9
O=c1c2c3c(sc2nc2sc(CN4CCCCC4)cn12)CCCC3	164
CC(=O)OCC(OC(C)=O)C(OC(C)=O)C(OC(C)=O)C(=O)Nc1ccccc1C (configuration not stated)	8
Cc1noc(C)c1CSc1nnc(C)c(=O)[nH]1	-78
Cc1c(Cl)cccc1-n1c(SCC(=O)NCc2ccccc2Cl)nnc1-c1ccncc1	0
Cc1c2ccccc2nc2c(F)c(NC(C)C)c(F)c(F)c12	233*
CCN=C1SC(C(=O)Nc2cccc(Br)c2)CC(=O)N1CC (configuration not stated)	0
COc1ccc(Cn2c(-c3ccc(OC)cc3)nc3ccccc32)cc1	9
COc1ccc(S(=O)(=O)NCCSCc2ccco2)cc1OC	-9
Cc1ccc(S(=O)(=O)N2CCN(CC(=O)NC3CCCc4ccccc43)CC2)c(C)c1 (configuration not stated)	0
CCOC(=O)c1ccc(COc2nc3ccccc3nc2-c2ccccc2NC(C)=O)o1	0
CC(=O)C1=C(O)C(=O)N(CCCn2ccnc2)C1c1ccc(Br)cc1 (configuration not stated)	347*
Cc1ccc2cc(CCNC(=O)c3cccs3)c(=O)[nH]c2c1C	2
CCCCn1c(=O)c(CCC(=O)OCC(=O)NC(=O)NCCC(C)C)nc2ccccc21	0
CC(NC(=O)COC(=O)[C@@H]1CCCN1S(=O)(=O)c1ccccc1F)C12CC3CC(CC(C3)C1)C2 (some centres not stated)	4
COc1ccc(NC(=S)N(CCCN2CCCCC2)Cc2cccs2)cc1	-6
CN1CCN(CCCN2c3ccccc3Sc3ccc(C(F)(F)F)cc32)CC1	5
CC1Cc2cc(/C(O)=C3/C(=O)C(=O)N(CCN4CCOCC4)C3c3cccc(O)c3)ccc2O1 (configuration not stated)	467*
CC[n+]1c(/C=C/N(C)c2ccccc2)oc2ccccc21	156
CCOC(=O)C1=c2/c(=C/c3ccccc3OC)c(N)c(C#N)n2C(=O)C(c2ccccc2OC)S1 (configuration not stated)	0
COc1ccc(NC(=O)c2ccc(Cl)c(S(=O)(=O)N3CCc4ccccc4C3)c2)cn1	0
O=C(c1ccc(Cl)c(S(=O)(=O)Nc2ccccc2C(=O)N2CCc3ccccc3C2)c1)N1CCc2ccccc2C1	7
SMILES	Insulin prom act
O=C(CCS(=O)(=O)Cc1ccccc1)Nc1nc2c(s1)CCCC2	10
N/C(=N\OC(=O)CCCOc1ccccc1)c1ccccc1	-4
Cc1ccc(C)c(C(=O)Cn2ncc(Cl)c(Cl)c2=O)c1	269
Cc1cccc(NC(=O)NCc2ccccn2)c1	119
CC(C)CN(C(=O)CN1CCN(c2ccccc2O)CC1)c1c(N)n(CC(C)C)c(=O)[nH]c1=O	7
CS(=O)(=O)c1ccc(-c2nnn(CC(N)=O)n2)cc1	0
CC(NC(=O)COC(=O)Cn1cnc2ccccc2c1=O)C1CC2CCC1C2 (configuration not stated)	0
CN(C)c1ccc(C(=S)N2CCN(C(=S)Nc3ccccc3)CC2)cc1	10
O=C1N/C(=N\c2ccccn2)SC1Cc1ccc(Cl)cc1 (configuration not stated)	450*
CC(=O)Nc1ccc(S(=O)(=O)NC(C)C(=O)NCCc2ccc(F)cc2)cc1 (configuration not stated)	123
CC(=O)Nc1ccc(NC(=O)/C=C/c2cccc(C(F)(F)F)c2)cc1	7
COc1ccc(/C=C2/C(=O)N=C3SCCN32)cc1	3
COc1ccccc1Nc1nc(=O)[nH]nc1C	-4
Cc1cccc(NC(=O)C2CCCN(S(=O)(=O)c3cccc4nsnc34)C2)c1 (configuration not stated)	0
CSc1ccc(S(=O)(=O)Nc2ccc(F)cc2)cc1	420*
CCc1ccc(C2=NNC(=Nc3cccc(S(=O)(=O)N(C)C)c3)SC2)cc1	117
Clc1ccc(CO/N=C2\CCCc3nonc32)cc1	0
N#CCc1nc(CSc2nc3ccccc3s2)cs1	-9
COc1ccc(F)cc1S(=O)(=O)N1CCCC(C)C1 (configuration not stated)	-9
O=C(N1CCCCCC1)N1CCN(C(=O)N2CCOCC2)CC1	488*
Clc1ccc(OCc2nnc(-c3ccccc3Br)o2)c(Cl)c1	120*
Cc1ccnc(NC(=O)C2CCN(S(=O)(=O)c3cccc4nsnc34)CC2)c1	125*
C[C@H](NC(=O)c1ccco1)C(=O)Nc1ccc(S(=O)(=O)N2CCCC2)cc1	-4
CCOc1ccc(CCNC(=O)C2CCCN(C(=O)N(C)C)C2)cc1OCC (configuration not stated)	1
COC(=O)COc1ccc(-c2ccc(F)cc2)cc1C=O	450*
SMILES	Insulin prom act
Cc1nn(-c2ccccc2)c(Cl)c1/C=N/Nc1nc2ccccc2n1C	-78
Cc1ccc(C2CC(=O)c3cnn(-c4nc(C)cc(C)n4)c3C2)cc1 (configuration not stated)	131
O=C(CCSc1ccccc1)N1CCN(C(=O)c2ccco2)CC1	156
CN(C)Cc1ccccc1Sc1cccc2ccccc12	8
CCOc1ccc(C=NC23CN4CN(CN(C4)C2)C3)cc1	191*
Cc1ccc(Oc2ncnc(N)c2[N+](=O)[O-])cc1C	312*
CCC(CC)NC(=O)COc1ccc(OC)cc1C=O	-7
O=C(Nc1cccc([N+](=O)[O-])c1)c1ccc2c(c1)OCCO2	-5
CCCn1c(SC(C(=O)Nc2cc(C)ccc2OC)c2ccccc2)nc2ccccc2c1=O (configuration not stated)	4
COc1ccc(CCNC(=O)CCc2ccc(S(=O)(=O)NCC(C)C)cc2)cc1	115
COc1ccc(Cc2nnc(SCC(=O)c3ccc(OC)cc3)o2)cc1	42
O=C(Nc1ccc(Br)cc1)c1ccco1	557*
O=C(Nc1ccc(OCC(F)(F)C(F)F)cc1)c1ccncc1	-6
CCOC(=O)CN1C(c2ccccc2O)Nc2ccc(Br)cc2C1c1ccccc1 (configuration not stated)	0
Cc1nn2c(-c3ccccc3)nnc2c2ccccc12	450*
O=C(Nc1cccc(Cl)c1)c1ccc(-n2cncn2)c([N+](=O)[O-])c1	6
CCOCCCNC(=O)C(c1ccc(OC)cc1)N(Cc1ccc2c(c1)OCO2)C(=O)c1cnccn1 (configuration not stated)	7
CC(C(=O)NCC1(c2ccccc2)CCCC1)N1CCCC1 (configuration not stated)	-4
O=C(N/N=C/c1c[nH]c2ccccc12)C1CC(=O)N(c2ccccc2)C1 (configuration not stated)	-6
CCOC(=O)c1ccccc1NC(=O)C(C)Oc1ccccc1 (configuration not stated)	-6
COc1cc(C2C3CN(C)CC=C3C(C#N)=C(N)C2(C#N)C#N)ccc1OC(C)C (configuration not stated)	257*
CCc1nc(NCCN2CCOCC2)c(C#N)c2c1CCCC2	7
